High-throughput results from PubChem BioAssay.
SR-BI uptake up: SR-BI HDL lipid transfer activation | CHO ldlA[mSR-BI] cells, DiI-HDL uptake fluorescence, 3 h; 100 = double the neutral-control signal | AID 504775 | 320,000 compounds, 0.096% hits | activation, % at 12.5 µM;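 active = mean replicate activation of at least 60% and every replicate at or above 60%; inconclusive = mean or all-replicate condition met, but not both; inactive = mean below 60% and not all replicates reaching 60%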;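 note: 0% = median plate neutral-control signal and 100% = twice that signal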
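Test system: SR-BI-overexpressing, LDLR-lacking CHO cells; Medium: Ham's F12 with 0.5% BSA, HEPES 25 mM, pH 7.4; Schedule: 3 h, 37 °C; Technique: bottom-read fluorescence, 550/595 nm.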
V-ATPase pHluor: regulators of yeast V-ATPase proton transport; S. cerevisiae, pHLuorin cytosolic pH fluorescence; AID 504577; response, % at 10 µM; 350,000 compounds, 0.37% hits; in the data active = response mostly above about 7.3%, no sharp cut-off; inactive = mostly below about 5.4%; note: actives read high
SR-BI HDL uptake: inhibitors of mouse SR-BI mediated HDL lipid uptake | ldlA[mSR-BI] CHO cells, DiI-HDL uptake fluorescence, 3 h | inhibition, % at 12.5 µM | 320,000 compounds, 0.96% hits | AID 488896;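 active = mean replicate inhibition of at least 70% and a set share of replicates each scoring 70 or more; inconclusive = meets just one of the two criteria; inactive = fails both criteria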;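 note: 0% = median of neutral control wells and 100% = median of positive control wells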
Vif imaging: blocks HIV Vif function; HEK293T cells, Vif self-association by quenched fluorescence, imaging, 24 h; 340,000 compounds, 0.35% hits; inhibition, % at 7.49 µM; in the data active = inhibition above about 50%, passing the limit was not always enough; inconclusive = no clear call, values can overlap the other calls; inactive = below about 31%
CaV13 ICDI inh: Disruptors of the CACNA1D IQ motif to Ca2+-dependent inactivation inhibitor domain association, primary screening, Förster resonance energy transfer in intact living …; HEK cells, CFP/YFP FRET ICDI-IQ, plate reader, 10 min; percent FRET-ratio fall versus neutral wells; inhibition, % at 12.3 µM; 340,000 compounds, 0.098% hits; AID 743397;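 active = mean replicate inhibition of at least 30% and at least 1% of replicates passing that level; inconclusive = only one of the two criteria is met; inactive = neither criterion is met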;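 note: 0% = median of the neutral control wells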
NTR1 ag: agonists of human neurotensin receptor NTR1. P30989. NTR1-U2OS beta-arrestin-GFP spot imaging, agonist mode. activation, % at 20 µM. 330,000 compounds, 0.17% hits. AID 493036;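 active = activation at or above 40% of the spot to cytoplasm intensity ratio, with at least 20 cells analyzed; inconclusive = wells under 20 cells, flagged as cytotoxic or low count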;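 note: 0% = DMSO without peptide and 100% = 100 nM NTR1 peptide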
Target sequence (P30989 whole entry, looked up): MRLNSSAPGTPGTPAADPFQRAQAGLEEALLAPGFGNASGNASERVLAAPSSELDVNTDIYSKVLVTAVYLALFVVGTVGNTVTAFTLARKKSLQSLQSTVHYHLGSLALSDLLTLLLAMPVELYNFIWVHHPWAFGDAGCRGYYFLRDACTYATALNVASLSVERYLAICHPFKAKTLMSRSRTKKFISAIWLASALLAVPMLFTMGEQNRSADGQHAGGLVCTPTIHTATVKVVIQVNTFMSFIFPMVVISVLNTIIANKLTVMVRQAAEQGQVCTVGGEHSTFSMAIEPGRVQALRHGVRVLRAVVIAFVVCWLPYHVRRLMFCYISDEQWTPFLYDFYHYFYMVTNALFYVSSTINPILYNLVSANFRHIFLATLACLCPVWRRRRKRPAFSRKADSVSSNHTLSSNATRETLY
* = called active by the depositor; ? = inconclusive; / = not tested or not shown; + = active, no number. Only some compounds are listed: those with a hit (about 1.7% of all), similar ones and a draw of the others.

SMILES	SR-BI uptake up	V-ATPase pHluor	SR-BI HDL uptake	Vif imaging	CaV13 ICDI inh	NTR1 ag
C=CC[n+]1ccc(/C=C2\C=Cc3cc(C)ccc3N2CC)c2ccccc21	-92	-2	92*	-27	/	/
CCCCCCCCN1C(=O)[C@H](CC(=O)NCCCOCCCC)C[C@@]2(C(=O)OC)CCCCC=C12	/	/	/	/	-5	/
COC(=O)C1=C(C)NC(=O)NC1c1ccc(N2CCC(c3ccccc3)=N2)cc1 (stereo not given)	-78	1	78*	17	-4	1
CCn1c(O)c(/C=N/NC(=O)c2ccncc2)c(=O)n(CC)c1=S	-74	-3	74*	22	5	/
CC(C)CN(C(=O)COC(=O)CSc1ccccc1)c1c(N)n(Cc2ccccc2)c(=O)[nH]c1=O	7	0	-7	50*	-1	0
CCn1cc(C(=O)NC2CCCCCC2)c(=O)c2ccc(C)nc21	1	-2	-1	26	-1	1
COC(=O)N1C[C@H](OCc2ccccc2)[C@H]2C[C@@H]1c1ccccc1O2	/	/	/	/	-4	/
COc1cc(C(=O)N2CCCc3ccccc32)c([N+](=O)[O-])cc1OC	2	0	-2	-1	-20	-1
COc1cc(C(=O)Nc2nccs2)ccc1OCc1c(C)noc1C	-76	3	76*	-7	-9	0
Oc1ccc(C[C@H]2CNC(=S)N2CC2CCCN2C[C@H](Cc2ccc(O)cc2)N2C[C@H](Cc3ccccc3)N(CC3CCCCCC3)C2=S)cc1 (stereo not given in full)	68*	0	-68	-14	-3	/
Cc1c(CC(=O)N2CCN(C(=O)C3COc4ccccc4O3)CC2)c(=O)oc2cc(O)c(Cl)cc12 (stereo not given)	6	0	-6	16	1	-1
C=CCNCCCCOc1c(Cl)cc(C)cc1Br	8	0	-8	25	-3	-1
CCO[C@H]1OC(C(=O)O)=C[C@@H](c2ccc(C(F)(F)F)cc2)[C@@H]1CCCO	35	-1	-35	-2	-11	0
CC1=C(C(=O)OCC(Cl)(Cl)Cl)N2C(=O)C(NC(=O)Cc3ccccc3)C2SC1 (stereo not given)	-78	4	78*	-6	-4	2
COc1ccc(N(CC(=O)NC2CCCC2)C(=O)Cn2nnc(-c3ccc(OC)c(OC)c3)n2)c(OC)c1	/	-1	/	?	-3	-1
CC(C)CN(C(=O)COC(=O)c1ccccc1NCc1ccco1)c1c(N)n(Cc2ccccc2)c(=O)[nH]c1=O	-27	-3	27	7	-7	-1
CC(C)OCCCNC(=O)c1c(N)n(/N=C/c2ccccn2)c2nc3ccccc3nc12	84*	1	-84	-6	-8	14
COc1ccc(OC)c2c1sc(=NC(=O)C(C)(C)C)n2C	26	-2	-26	-12	-8	4
Cn1c(CSc2nc3ccccc3s2)nc2ccccc21	-17	1	17	-9	-4	1
O=C(C[n+]1ccc(-c2cc(C(=O)Nc3cccc(C(F)(F)F)c3)c3ccccc3n2)cc1)c1cccc([N+](=O)[O-])c1	-87	6	87*	4	-5	3
O=C(NNc1c2ccccc2nc2ccccc12)c1ccc(Cl)cc1	/	1	/	-1	-5	7
C[C@@H]1C=CCCO[C@]12C(=O)N(CC1CC1)c1ccccc12	/	/	/	/	-3	/
CC(C)c1[nH]nc2c1C(c1ccc(F)cc1)N(Cc1ccccc1)C2=O (stereo not given)	/	/	/	/	-4	/
FC(F)Oc1ccc(NC(=S)NNc2ccnc3cc(Cl)ccc23)cc1	-95	5	95*	2	-11	2
O=C(COc1ccc(/C=N/NC(=O)c2cc3ccccc3o2)cc1Cl)Nc1ccccc1	-75	4	75*	2	/	7
Cc1cc(C(=O)COc2ccc(F)cc2Br)c(C)n1C1CC1	-47	3	47	-8	-5	3
CN(C(=O)C(C)(C)C)c1ccc(OCC(=O)N2CCc3ccccc3C2)cc1	-95	-1	95*	-7	-4	-1
COc1ccc(COc2cc(-c3cccc(OC)c3)nc3ccc(NC(=O)c4cccnc4)cc23)cc1	-45	-5	45	-5	14	6
COc1cc(Br)cc(CNc2ccc(F)c([N+](=O)[O-])c2)c1O	-13	3	13	0	-4	2
